This is an account of results in ChEMBL document CHEMBL1152534, “Synthesis of oxalamide and triazine derivatives as a novel class of hybrid 4-aminoquinoline with potent antiplasmodial activity” (Bioorg Med Chem, 2009).

The IC50 is the concentration at which inhibition is half-maximal. In general, inhibition in vivo refers to the drop in the measured response relative to a control, in per cent.

A short description of experiment [1]: Selectivity index, ratio of CC50 for african green monkey (Cercopithecus aethiops) Vero cells to IC50 for chloroquine-sensitive Plasmodium falciparum 3D7. It counts as functional. A digest of the protocol:
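SI is Vero CC50 divided by the antiplasmodial IC50. For CC50, Vero (C-1008) cells at 1 × 10⁴ cells/well were exposed to varying compound concentrations for 72 h with an MTT read-out. CC50 is the concentration killing 50% of cells.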

Experiment [2] has as its system Plasmodium yoelii. The experiment is described as follows: Antiplasmodial activity against Plasmodium yoelii infected in Swiss mice (Mus musculus) erythrocytes assessed as inhibition of beta-hematin formation after 16 hrs by fluorescence assay. The experiment is classed as functional, organism-based. The following applies: in the assay text read “absorbance measurement at 400 nm” for “fluorescence assay”. A digest of the protocol:
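Plasma came from P. yoelii-infected mouse blood at about 50% parasitemia, collected in citrate and centrifuged. The mix held 100 mM sodium acetate pH 5.1, 50 µL plasma and 100 µM hemin substrate in 1.0 mL, run in triplicate at 37 °C for 16 h with shaking. The pellet was dissolved in Tris-HCl pH 7.4 with 2.5% SDS. Absorbance at 400 nm; IC50 by non-linear regression.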

A further experiment has as its system Plasmodium falciparum. The experiment is described as follows: Antimalarial activity against chloroquine-sensitive Plasmodium falciparum 3D7 […] after 72 hrs by twofold serial dilution method. It counts as functional, organism-based. A digest of the protocol: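 P. falciparum 3D7 erythrocyte culture, 2.5% cell suspension at 0.5% parasitaemia. Compounds were twofold serially diluted from 500 ng/mL (seven concentrations) in duplicate wells and incubated 72 h. Lysis buffer with SYBR Green I (Tris pH 7.5, EDTA, saponin, Triton X-100) was added, followed by 1 h at room temperature and a fluorescence read. IC50 from non-linear regression dose–response curves.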

For experiment [3], the system named is Plasmodium yoelii. Kind of experiment: Antimalarial activity against chloroquine-resistant Plasmodium yoelii N67 infected in Swiss mice (Mus musculus) assessed as inhibition of parasitaemia at 50 mg/kg, intraperitoneally administered daily for 4 days measured on day 4 post-infection. It counts as functional. The following applies: for inhibition in vivo at 50 mg/kg: N67, ip, 96 h, route intraperitoneal. Put shortly: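 Swiss mice were inoculated with 1 × 10⁶ P. yoelii N-67 parasitized RBC on day 0. Groups of five received compound as an aqueous suspension with a few drops of Tween 80, at 50 mg/kg/day intraperitoneally once daily from day 0 to 3. Parasitaemia was read from thin smears on day 4, with group-mean percent suppression against untreated controls.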

The mark [4] stands for this setting: Plasmodium falciparum, 3D7, Vero, 72 h, read-out: IC50.

Values after ≈ are worked out from the molar mass of the structure shown.

Consider `CN(C)CCNc1nc(NCCNc2ccnc3cc(Cl)ccc23)nc(N2CCCCC2)n1`, for which, in experiment [1], the “Ratio CC50/IC50” value is listed as 1062.3. Besides, the IC50 in the experiment on Plasmodium yoelii [2] (Plasmodium yoelii, 16 h) is 13.3 µg/mL (≈ 28.4 µM); in the experiment with Plasmodium falciparum (setting [4]), 0.0159 µg/mL (≈ 0.0338 µM).
As to `CCN(CC)CCNC(=O)C(=O)NCCCNc1ccnc2cc(Cl)ccc12`, the “Ratio CC50/IC50” value in experiment [1] worked out at 232.99. Moreover, the IC50 with Plasmodium yoelii [2] (Plasmodium yoelii, 16 h) amounted to 7.99 µg/mL (≈ 19.7 µM); with Plasmodium falciparum (setting [4]), 0.0156 µg/mL (≈ 0.0384 µM).
Turning to `CC(C)(C)NC(=O)C(=O)N1CCN(CCNc2ccnc3cc(Cl)ccc23)CC1`, the IC50 entry in the experiment with Plasmodium falciparum (vero) is recorded as “Not Active”.
`CCN(CC)CCNc1nc(NCCNc2ccnc3cc(Cl)ccc23)nc(N2CCOCC2)n1`: the “Ratio CC50/IC50” value in experiment [1] was found to be 1663.75. Moreover, the IC50 with Plasmodium yoelii [2] (Plasmodium yoelii, 16 h) was determined as 9.42 µg/mL (≈ 18.8 µM); with Plasmodium falciparum (setting [4]), 0.0297 µg/mL (≈ 0.0595 µM).
As to `CN(C)CCNC(=O)C(=O)NCCCNc1ccnc2cc(Cl)ccc12`, in the experiment on Plasmodium yoelii [3], the inhibition in vivo at 50 mg/kg came to 70.5%. For the same compound, in experiment [1], the “Ratio CC50/IC50” value stood at 2527.65. The IC50 was found to be 7.98 µg/mL (≈ 21.1 µM) in the experiment with Plasmodium yoelii [2] (Plasmodium yoelii, 16 h) and 0.0264 µg/mL (≈ 0.0699 µM) in the experiment on Plasmodium falciparum (setting [4]).
Consider `CCN(CC)CCNC(=O)C(=O)N1CCN(CCNc2ccnc3cc(Cl)ccc23)CC1`, for which, in experiment [1], the “Ratio CC50/IC50” value is 194. Also, the concentration for half-maximal inhibition (IC50) result is “Not Active” in the experiment on Plasmodium yoelii [2] and 0.0798 µg/mL (≈ 0.173 µM) with Plasmodium falciparum (setting [4]).
For `O=C(NCCCNc1ccnc2cc(Cl)ccc12)C(=O)NCCN1CCOCC1`, in experiment [1], the “Ratio CC50/IC50” value was found to be 191.82. The IC50 with Plasmodium yoelii [2] (Plasmodium yoelii, 16 h) amounted to 10.7 µg/mL (≈ 25.4 µM); in the experiment with Plasmodium falciparum (setting [4]), 0.0822 µg/mL (≈ 0.196 µM).
For `CCCCNC(=O)C(=O)NCCNc1ccnc2cc(Cl)ccc12`, in that order: 18.88, 6.76 µg/mL (≈ 19.4 µM) and 0.233 µg/mL (≈ 0.668 µM).
For the compound `O=C(NCCCN1CCOCC1)C(=O)N1CCN(CCNc2ccnc3cc(Cl)ccc23)CC1`, the “Ratio CC50/IC50” value in experiment [1] is 1221.84. The values for the IC50 result in the experiment on Plasmodium yoelii [2] and in the experiment on Plasmodium falciparum (setting [4]) were “Not Active” and 0.0408 µg/mL (≈ 0.0835 µM), respectively.
Consider `O=C(NCCCNc1ccnc2cc(Cl)ccc12)C(=O)NCCCN1CCOCC1`, for which, in the experiment on Plasmodium yoelii [3], the inhibition in vivo at 50 mg/kg worked out at 21.4%. Further, the “Ratio CC50/IC50” value in experiment [1] amounted to 1625.52. Moreover, the IC50 with Plasmodium yoelii [2] (Plasmodium yoelii, 16 h) came out at 8.74 µg/mL (≈ 20.1 µM); in the experiment on Plasmodium falciparum (setting [4]) it was 0.0254 µg/mL (≈ 0.0586 µM).
In the case of `CN(C)CCNC(=O)C(=O)N1CCN(CCNc2ccnc3cc(Cl)ccc23)CC1`, the “Ratio CC50/IC50” value in experiment [1] was found to be 65. The IC50 with Plasmodium yoelii [2] (Plasmodium yoelii, 16 h) was less than 20 µg/mL; in the experiment on Plasmodium falciparum (setting [4]), 0.0844 µg/mL (≈ 0.195 µM).
`Cc1ccc(S(=O)(=O)n2cc(C(=O)C(=O)N3CCN(CCNc4ccnc5cc(Cl)ccc45)CC3)c3ccccc32)cc1`: the IC50 entry in the experiment with Plasmodium falciparum (vero) is “Not Active”.
Still for that read-out and setting: with `CC(C)(C)NC(=O)C(=O)N1CCN(c2ccnc3cc(Cl)ccc23)CC1` the entry was “Not Active”.
Consider `Clc1ccc2c(NCCNc3nc(NCCCN4CCOCC4)nc(N4CCCCC4)n3)ccnc2c1`, for which the “Ratio CC50/IC50” value in experiment [1] was 65.21. Besides, the IC50 in the experiment on Plasmodium yoelii [2] (Plasmodium yoelii, 16 h) was found to be 7.79 µg/mL (≈ 14.8 µM); in the experiment on Plasmodium falciparum (setting [4]) it was 0.0656 µg/mL (≈ 0.125 µM).
The like results for `Clc1ccc2c(NCCCNc3nc(NCCN4CCOCC4)nc(N4CCOCC4)n3)ccnc2c1` were, in that order, 1017.32, 8.72 µg/mL (≈ 16.5 µM) and 0.0179 µg/mL (≈ 0.0338 µM).
Take `Clc1ccc2c(NCCCNc3nc(NCCCN4CCOCC4)nc(N4CCCCC4)n3)ccnc2c1`: in the experiment on Plasmodium yoelii [3], the Activity result is “Toxic”. For the same compound, the “Ratio CC50/IC50” value in experiment [1] came to 860.41. The IC50 was 7.54 µg/mL (≈ 14 µM) in the experiment with Plasmodium yoelii [2] (Plasmodium yoelii, 16 h) and 0.00523 µg/mL (≈ 0.00968 µM) in the experiment with Plasmodium falciparum (setting [4]).
Take `Clc1ccc2c(NCCCNc3nc(NCCN4CCOCC4)nc(N4CCCCC4)n3)ccnc2c1`: the IC50 entry in the experiment on Plasmodium falciparum (vero) is given as “Not Active”.
`CN1CCN(c2nc(NCCNc3ccnc4cc(Cl)ccc34)nc(N3CCOCC3)n2)CC1`: in the experiment on Plasmodium yoelii [3], the Activity result is “Toxic”. Further, the “Ratio CC50/IC50” value in experiment [1] stood at 4692.08. In addition, the concentration for half-maximal inhibition (IC50) was 6.19 µg/mL (≈ 12.8 µM) with Plasmodium yoelii [2] (Plasmodium yoelii, 16 h) and 0.01 µg/mL (≈ 0.0207 µM) in the experiment with Plasmodium falciparum (setting [4]).
With `Cc1ccc(S(=O)(=O)n2cc(C(=O)C(=O)N3CCN(c4ccnc5cc(Cl)ccc45)CC3)c3ccccc32)cc1`, the IC50 entry in the experiment on Plasmodium falciparum (vero) is on record as “Not Active”.
Consider `Clc1ccc2c(NCCNc3nc(NCCCN4CCOCC4)nc(N4CCOCC4)n3)ccnc2c1`, for which the “Ratio CC50/IC50” value in experiment [1] turned out to be 2405.86. Also, the IC50 with Plasmodium yoelii [2] (Plasmodium yoelii, 16 h) turned out to be 8.58 µg/mL (≈ 16.2 µM); with Plasmodium falciparum (setting [4]) it was 0.0222 µg/mL (≈ 0.042 µM).
The like results for `O=C(NCCN1CCOCC1)C(=O)N1CCN(CCNc2ccnc3cc(Cl)ccc23)CC1` were, in that order, 183.05, 14.2 µg/mL (≈ 29.8 µM) and 0.262 µg/mL (≈ 0.551 µM).
For `CN(C)CCNC(=O)C(=O)NCCNc1ccnc2cc(Cl)ccc12`, in that order: 383.03, 11.1 µg/mL (≈ 30.5 µM) and 0.0316 µg/mL (≈ 0.0868 µM).
For `Clc1ccc2c(NCCCNc3nc(NCCCN4CCOCC4)nc(N4CCOCC4)n3)ccnc2c1`, in that order: 706.15, 8.6 µg/mL (≈ 15.9 µM) and 0.0521 µg/mL (≈ 0.096 µM).
Regarding `CCN(CC)CCNc1nc(NCCNc2ccnc3cc(Cl)ccc23)nc(N2CCCCC2)n1`, the “Ratio CC50/IC50” value in experiment [1] amounted to 223.13. The IC50 was found to be 10.2 µg/mL (≈ 20.4 µM) in the experiment with Plasmodium yoelii [2] (Plasmodium yoelii, 16 h) and 0.0147 µg/mL (≈ 0.0295 µM) in the experiment with Plasmodium falciparum (setting [4]).
